Results published in PMC6401406 (Theranostics, 2019).
Where two headings read alike, the source gives them in different places.

Experiments:
[1] = type: in vivo, Sprague-Dawley rats; details: for Tmax: male, Sprague-Dawley, rat, iv, 30 mg/kg
Procedure, shortened: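 Male 8-week-old Sprague-Dawley rats were acclimated ≥1 week, fasted 12 h, then given a single i.v. 30 mg kg-1 dose. Lung, liver, kidney, spleen, heart and heparinized plasma were collected at 0, 10, 30, 60, 120 and 240 min. Organs were saline-washed and stored at -80 °C. Sections underwent MALDI MSI with internal-standard correction; homogenates underwent LC-MS/MS. Identity was confirmed by accurate mass and tandem MS. Mean ± SD, three animals.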

[2] = cited from earlier work
[3] = cited from earlier work; remark: listed apart in the source

Row | Tmax ([1]; kidney) [min] | Tmax ([1]; liver) [min] | Tmax ([1]; lung) [min] | Time of maximum concentration of demethylated metabolite in liver ([1]; rat liver after i.v. tetrandrine 30 mg kg^-1) [h] | Detection of metabolite in liver tissue ([1]; rat liver after i.v. tetrandrine, MALDI MSI, accurate mass and tandem MS) | Compound | Distribution within kidney ([1]; rat kidney, 60 min post-dose, 3D MALDI imaging) | Half-life (t1/2) in blood versus heart ([2]; after i.v. administration) | Uptake efficiency in spleen versus other tissues [2] | Tmax in spleen ([2]; post-dose, spleen) [min] | Relatively non-toxic dose [3]
1 | 30 | 120 | 10 |  |  | COc1ccc2cc1Oc1ccc(cc1)C[C@H]1c3cc(c(OC)cc3CCN1C)Oc1c(OC)c(OC)cc3c1[C@H](C2)N(C)CC3 [tetrandrine, Tetrandrine] | mainly distributed in the cortex of kidney | generally similar | higher in spleen than other tissues | 270 | up to 90 mg kg^-1 body weight
2 |  |  |  | 4 | detected | demethylated tetrandrine |  |  |  |  | 
